According to ChEMBL document CHEMBL1139766, “Discovery of potent and orally bioavailable heterocycle-based beta3-adrenergic receptor agonists, potential therapeutics for the treatment of obesity” (Bioorg Med Chem Lett, 2007):

Tests used:
[1] = test system: Rattus norvegicus; assay: Increase in oxygen consumption in rat at 10 mg/kg, po after 120 mins; assay type: functional
Summary of the method: (§1)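 Rats dosed orally (0.3, 1, 3, 10 mg/kg). Baseline O2 consumption recorded every 10 min for 3 h, then dosing with compound or vehicle and 2 h further recording. Values excluded when ambulatory activity was >100 counts/10 min, along with the first five values of the run and the first value after dosing. Change taken over 0–120 min.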

[2] = Clearance in rat; assay type: ADME, organism-based; conditions: in vivo
[3] = species on record: Rattus norvegicus; assay: Increase in oxygen consumption in rat after 120 mins; assay type: functional; conditions: 2 h; summary of the method: as §1
[4] = test system: Rattus norvegicus; assay: Increase in heart rate in rat at 10 mg/kg; assay type: functional
[5] = test system: Rattus norvegicus; assay: Increase in oxygen consumption in rat at 1.0 mg/kg, po after 120 mins; assay type: functional; summary of the method: as §1
[6] = test system: Rattus norvegicus; assay: Increase in oxygen consumption in rat at 3 mg/kg, po after 120 mins; assay type: functional; summary of the method: as §1
[7] = target: Beta-2 adrenergic receptor (Homo sapiens, UniProt P07550); assay: Displacement of [125I]iodocyanopindolol from human adrenergic beta-2 receptor expressed in CHO cells; assay type: cell-based
[8] = test system: Rattus norvegicus; assay: Increase in oxygen consumption in rat at 0.3 mg/kg, po after 120 mins; assay type: functional; summary of the method: as §1
[9] = target: T1, Beta-3 adrenergic receptor (Homo sapiens, UniProt P13945); assay: Intrinsic activity at human adrenergic beta-3 receptor expressed in CHO cells assessed as cAMP production relative to isoproterenol; assay type: functional, cell-based
Summary of the method: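 Functional readout was cAMP levels in Chinese hamster ovary cells expressing the cloned human β3 receptor. Intrinsic activity is given as a percentage of the isoproterenol maximum. Compounds with EC50 < 100 nM and IA > 50% were tested at least twice.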
Target sequence in this assay (P13945 whole entry, looked up): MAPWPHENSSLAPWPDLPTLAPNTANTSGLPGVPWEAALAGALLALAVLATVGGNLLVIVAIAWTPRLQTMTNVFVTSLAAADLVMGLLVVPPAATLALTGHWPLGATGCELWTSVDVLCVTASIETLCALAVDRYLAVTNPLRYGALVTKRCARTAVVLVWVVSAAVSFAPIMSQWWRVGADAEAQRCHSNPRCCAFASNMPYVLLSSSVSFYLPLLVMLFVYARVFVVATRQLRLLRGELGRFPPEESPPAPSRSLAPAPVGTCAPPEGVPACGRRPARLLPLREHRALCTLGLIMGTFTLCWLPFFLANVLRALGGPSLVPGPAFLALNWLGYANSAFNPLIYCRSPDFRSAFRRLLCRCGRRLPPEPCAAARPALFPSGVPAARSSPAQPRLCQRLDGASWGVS

[10] = Half life in rat; assay type: ADME, organism-based; conditions: in vivo
Summary of the method: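 Half-life determined after IV dosing in rat.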

[11] = Half life in dog; assay type: ADME, organism-based, Canis lupus familiaris; conditions: in vivo
Summary of the method: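 Half-life determined after IV dosing in dog.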

[12] = target: T1, Beta-3 adrenergic receptor; assay: Agonist activity at human adrenergic beta-3 receptor expressed in CHO cells assessed as cAMP production; assay type: functional, cell-based
Summary of the method: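 cAMP accumulation measured in CHO cells expressing cloned human β3-AR. Potency given as EC50; intrinsic activity (IA) expressed as % of isoproterenol maximum. Compounds with EC50 < 100 nM and IA > 50% tested at least twice in functional assays.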
Target sequence in this assay (P13945 whole entry): as the sequence (P13945 whole entry, looked up) above

[13] = target: Beta-1 adrenergic receptor (Homo sapiens, UniProt P08588); assay: Displacement of [125I]iodocyanopindolol from human adrenergic beta-1 receptor expressed in CHO cells; assay type: cell-based
[14] = species on record: Homo sapiens; assay: Selectivity for human adrenergic beta-3 receptor over human adrenergic beta-1 receptor
Summary of the method: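 Selectivity came from radioligand binding on membranes of CHO cells expressing cloned human β1 or β3 receptors, using 125I-iodocyanopindolol. The β3 value is the high-affinity agonist-site KiH, taken from a two-site competition fit. The ratio is β1 Ki over β3 Ki.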

[15] = Volume of distribution at steady state in dog; assay type: ADME, organism-based, Canis lupus familiaris; conditions: in vivo, read-out: Vdss
[16] = Clearance in dog; assay type: ADME, organism-based, Canis lupus familiaris; conditions: in vivo
[17] = Oral bioavailability in dog; assay type: ADME, organism-based, Canis lupus familiaris; conditions: in vivo
[18] = Volume of distribution at steady state in rat; assay type: ADME, organism-based; conditions: in vivo, read-out: Vdss
[19] = Oral bioavailability in rat; assay type: ADME, organism-based; conditions: in vivo
[20] = Solubility in phosphate buffer at pH 6.5; assay type: physicochemical
Summary of the method: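 Solubility measured in phosphate buffer at pH 6.5.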

[21] = target: Beta-3 adrenergic receptor (Rattus norvegicus, UniProt P26255); assay: Agonist activity at rat adrenergic beta-3 receptor assessed as cAMP production; assay type: functional
[22] = target: Beta-3 adrenergic receptor (Rattus norvegicus) (UniProt P26255); assay: Intrinsic activity at rat adrenergic beta-3 receptor assessed as cAMP production relative to isoproterenol; assay type: functional
Chain of Beta-3 adrenergic receptor (Rattus norvegicus) (P26255 whole entry): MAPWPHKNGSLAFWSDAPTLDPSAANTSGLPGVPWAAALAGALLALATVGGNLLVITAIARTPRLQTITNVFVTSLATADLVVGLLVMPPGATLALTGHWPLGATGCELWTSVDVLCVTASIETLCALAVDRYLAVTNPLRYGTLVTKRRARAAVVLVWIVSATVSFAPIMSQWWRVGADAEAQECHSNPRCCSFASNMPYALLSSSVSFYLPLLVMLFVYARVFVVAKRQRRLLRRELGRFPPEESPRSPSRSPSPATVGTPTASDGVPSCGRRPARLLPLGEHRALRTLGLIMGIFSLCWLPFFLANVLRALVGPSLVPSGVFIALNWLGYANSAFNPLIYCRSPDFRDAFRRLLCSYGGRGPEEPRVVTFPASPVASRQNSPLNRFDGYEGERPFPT

Chain of Beta-2 adrenergic receptor (P07550 whole entry): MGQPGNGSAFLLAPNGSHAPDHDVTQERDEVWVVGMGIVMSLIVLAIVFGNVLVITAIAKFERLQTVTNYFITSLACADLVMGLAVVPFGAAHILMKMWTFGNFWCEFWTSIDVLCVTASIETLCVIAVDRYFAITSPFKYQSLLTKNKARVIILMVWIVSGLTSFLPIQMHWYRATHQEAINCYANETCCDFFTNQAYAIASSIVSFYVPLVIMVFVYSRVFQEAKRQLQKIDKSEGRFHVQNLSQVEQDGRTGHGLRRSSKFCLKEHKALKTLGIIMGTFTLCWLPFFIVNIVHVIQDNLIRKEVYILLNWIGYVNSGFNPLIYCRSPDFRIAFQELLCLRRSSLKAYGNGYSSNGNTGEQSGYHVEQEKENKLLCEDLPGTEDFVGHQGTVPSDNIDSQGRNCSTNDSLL
Chain of Beta-1 adrenergic receptor (P08588 whole entry): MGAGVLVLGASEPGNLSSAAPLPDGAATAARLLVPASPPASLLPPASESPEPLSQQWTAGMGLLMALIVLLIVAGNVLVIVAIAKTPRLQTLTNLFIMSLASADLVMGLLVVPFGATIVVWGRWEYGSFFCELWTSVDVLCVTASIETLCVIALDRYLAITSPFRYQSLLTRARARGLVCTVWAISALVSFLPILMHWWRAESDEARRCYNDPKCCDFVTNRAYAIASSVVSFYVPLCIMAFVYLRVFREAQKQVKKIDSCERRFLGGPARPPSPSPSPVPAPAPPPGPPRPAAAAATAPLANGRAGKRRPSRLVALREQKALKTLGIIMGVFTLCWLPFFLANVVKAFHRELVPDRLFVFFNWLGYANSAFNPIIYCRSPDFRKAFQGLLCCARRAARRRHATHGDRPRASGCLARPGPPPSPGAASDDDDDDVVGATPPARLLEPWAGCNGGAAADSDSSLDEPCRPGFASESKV
Chain of Beta-3 adrenergic receptor (Rattus norvegicus, UniProt P26255) (P26255 whole entry): as the sequence (P26255 whole entry) above

## O[C@@H](CNCCOc1ccc(-c2cocn2)cc1)c1cccnc1
[1]
  Activity: 42%
[2]
  clearance: 13 mL/min/kg
[3]
  ED20: 2 mg/kg
[4]
  Activity: 10%
[5]
  Activity: 11%
[6]
  Activity: 29%
[7]
  Ki: 10 nM
[8]
  Activity: 8%
[9]
  Intrinsic activity: 94%
[10]
  half-life: 1.4 h
[11]
  half-life: 5.1 h
[12]
  EC50: 20 nM
[13]
  Ki: 200 nM
[14]
  Ratio Ki: 20
[15]
  Vd: 2.8 L/kg
[16]
  clearance: 6 mL/min/kg
[17]
  bioavailability: 59%
[18]
  Vd: 0.89 L/kg
[19]
  bioavailability: 66%

## O[C@@H](CNCCOc1ccc(-c2csc(-c3cccnc3)n2)cc1)c1cccnc1
[9]
  Intrinsic activity: 121%
[12]
  EC50: 120 nM
[13]
  Ki: 120 nM

## O[C@@H](CNCCc1ccc(-c2csc(C(F)(F)F)n2)cc1)c1cccnc1
[9]
  Intrinsic activity: 94%
[12]
  EC50: 4490 nM

## O[C@@H](CNCCc1ccc(-c2csc(-c3cccnc3)n2)cc1)c1cccnc1
[9]
  Intrinsic activity: 106%
[12]
  EC50: 1190 nM

## OCc1nc(-c2ccc(OCCNC[C@H](O)c3cccnc3)cc2)co1
[7]
  Ki: 30 nM
[9]
  Intrinsic activity: 94%
[12]
  EC50: 42 nM
[13]
  Ki: 270 nM
[14]
  Ratio Ki: 8.6

## O=S(=O)(Nc1ccc(CCNC[C@H](O)c2cccnc2)cc1)c1ccc(-c2nc(-c3ccc(C(F)(F)F)cc3)cs2)cc1
[9]
  Intrinsic activity: 92%

## CCc1nc(-c2ccc(OCCNC[C@H](O)c3cccnc3)cc2)co1
[7]
  Ki: 37 nM
[9]
  Intrinsic activity: 133%
[12]
  EC50: 57 nM
[13]
  Ki: 400 nM
[14]
  Ratio Ki: 11

## COCc1nc(-c2ccc(OCCNC[C@H](O)c3cccnc3)cc2)co1
[9]
  Intrinsic activity: 110%
[12]
  EC50: 47 nM
[13]
  Ki: 210 nM

## O[C@@H](CNCCOc1ccc(-c2ncco2)cc1)c1cccnc1
[9]
  Intrinsic activity: 24%
[12]
  EC50: 520 nM

## O[C@@H](CNCCOc1ccc(-c2csc(-c3ccccc3)n2)cc1)c1cccnc1
[7]
  Ki: 500 nM
[9]
  Intrinsic activity: 53%
[12]
  EC50: 580 nM
[13]
  Ki: 150 nM

## O[C@@H](CNCCOc1ccc(-c2coc(COCc3ccccc3)n2)cc1)c1cccnc1
[9]
  Intrinsic activity: 137%
[12]
  EC50: 220 nM
[13]
  Ki: 50 nM

## O[C@@H](CNCCOc1ccc(-c2csc(-c3ccncc3)n2)cc1)c1cccnc1
[9]
  Intrinsic activity: 106%
[12]
  EC50: 65 nM
[13]
  Ki: 97 nM

## O[C@@H](CNCCOc1ccc(-c2cscn2)cc1)c1cccnc1
[6]
  Activity: 11%
[7]
  Ki: 10 nM
[9]
  Intrinsic activity: 85%
[12]
  EC50: 27 nM
[13]
  Ki: 140 nM
[14]
  Ratio Ki: 14.2
[20]
  solubility: > 10000 µg/mL
[21]
  EC50: 26 nM
[22]
  Intrinsic activity: 104%

## Cc1nc(-c2ccc(OCCNC[C@H](O)c3cccnc3)cc2)cs1
[1]
  Activity: 32%
[6]
  Activity: 20%
[7]
  Ki: 120 nM
[9]
  Intrinsic activity: 106%
[12]
  EC50: 170 nM
[13]
  Ki: 100 nM
[14]
  Ratio Ki: 0.8
[21]
  EC50: 13 nM
[22]
  Intrinsic activity: 113%

## Cc1nc(-c2ccc(CCNC[C@H](O)c3cccnc3)cc2)cs1
[9]
  Intrinsic activity: 55%
[12]
  EC50: 1360 nM

## CCc1nc(-c2ccc(OCCNC[C@H](O)c3cccnc3)cc2)cs1
[9]
  Intrinsic activity: 106%
[12]
  EC50: 170 nM
[13]
  Ki: 37 nM

## Cc1nc(-c2ccc(OCCNC[C@H](O)c3cccnc3)cc2)co1
[7]
  Ki: 21 nM
[9]
  Intrinsic activity: 111%
[12]
  EC50: 37 nM
[13]
  Ki: 400 nM
[14]
  Ratio Ki: 19

## O[C@@H](CNCCc1ccc(-c2csc(-c3ccccc3)n2)cc1)c1cccnc1
[9]
  Intrinsic activity: 108%
[12]
  EC50: 2740 nM

## CS(=O)(=O)Nc1cc([C@@H](O)CNCCc2ccc(-c3csc(-c4ccccc4)n3)cc2)ccc1Cl
[9]
  Intrinsic activity: 70%
[12]
  EC50: 490 nM

## CC(C)c1nc(-c2ccc(OCCNC[C@H](O)c3cccnc3)cc2)co1
[7]
  Ki: 49 nM
[9]
  Intrinsic activity: 135%
[12]
  EC50: 57 nM
[13]
  Ki: 360 nM
[14]
  Ratio Ki: 7.4

## Cc1ocnc1-c1ccc(OCCNC[C@H](O)c2cccnc2)cc1
[9]
  Intrinsic activity: 80%
[12]
  EC50: 309 nM
[13]
  Ki: 170 nM

## O[C@@H](CNCCOc1ccc(-c2csc(C3CCCC3)n2)cc1)c1cccnc1
[9]
  Intrinsic activity: 159%
[12]
  EC50: 290 nM
[13]
  Ki: 130 nM

## CCc1nc(-c2ccc(CCNC[C@H](O)c3cccnc3)cc2)cs1
[9]
  Intrinsic activity: 80%
[12]
  EC50: 2250 nM

## CCc1nc(-c2ccc(CCNC[C@H](O)c3ccc(Cl)c(NS(C)(=O)=O)c3)cc2)cs1
[9]
  Intrinsic activity: 95%
[12]
  EC50: 130 nM

## O[C@@H](CNCCOc1ccc(-c2csc(C(F)(F)F)n2)cc1)c1cccnc1
[9]
  Intrinsic activity: 150%
[12]
  EC50: 200 nM
[13]
  Ki: 100 nM

## O[C@@H](CNCCOc1ccc(-c2cnco2)cc1)c1cccnc1
[9]
  Intrinsic activity: 98%
[12]
  EC50: 200 nM

## Cc1nc(-c2ccc(CCNC[C@H](O)c3ccc(Cl)c(NS(C)(=O)=O)c3)cc2)cs1
[9]
  Intrinsic activity: 121%
[12]
  EC50: 230 nM

## Cc1nc(-c2ccc(OCCNC[C@H](O)c3cccnc3)cc2)c(C)o1
[9]
  Intrinsic activity: 75%
[12]
  EC50: 606 nM
[13]
  Ki: 1550 nM
